pIC50: −log10 of the molar value. Activity calls are given as the source filed them. The rule behind the calls is not given here.

The target of experiment [1] is T1, Neuronal acetylcholine receptor; alpha4/beta2 (Homo sapiens, UniProt P17787+P43681). The experiment is described as follows: Agonist activity at human nAChR alpha4beta2 expressed in HEK ts201 cells assessed as increase in calcium mobilization at 30 uM measured every 1.5 sec by fluorescence analysis. The experiment is classed as functional, cell-based. A general note: Calcium assays in cells follow changes in intracellular calcium, usually with a dye or a luminescent sensor.
T1 sequence (P17787 whole entry): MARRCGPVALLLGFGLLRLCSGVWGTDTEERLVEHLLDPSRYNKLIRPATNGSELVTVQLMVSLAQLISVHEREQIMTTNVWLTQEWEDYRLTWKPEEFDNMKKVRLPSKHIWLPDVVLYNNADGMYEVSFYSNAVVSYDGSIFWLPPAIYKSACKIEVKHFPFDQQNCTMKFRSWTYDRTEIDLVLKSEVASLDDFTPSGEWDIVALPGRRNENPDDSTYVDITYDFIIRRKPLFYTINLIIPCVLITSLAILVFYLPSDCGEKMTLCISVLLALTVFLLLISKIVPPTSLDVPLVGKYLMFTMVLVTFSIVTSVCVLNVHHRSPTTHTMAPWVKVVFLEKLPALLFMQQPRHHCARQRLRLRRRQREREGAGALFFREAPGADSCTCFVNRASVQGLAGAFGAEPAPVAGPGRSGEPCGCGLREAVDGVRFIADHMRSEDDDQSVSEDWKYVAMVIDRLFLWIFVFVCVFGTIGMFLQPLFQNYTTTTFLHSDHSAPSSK
T1 sequence (P43681 whole entry): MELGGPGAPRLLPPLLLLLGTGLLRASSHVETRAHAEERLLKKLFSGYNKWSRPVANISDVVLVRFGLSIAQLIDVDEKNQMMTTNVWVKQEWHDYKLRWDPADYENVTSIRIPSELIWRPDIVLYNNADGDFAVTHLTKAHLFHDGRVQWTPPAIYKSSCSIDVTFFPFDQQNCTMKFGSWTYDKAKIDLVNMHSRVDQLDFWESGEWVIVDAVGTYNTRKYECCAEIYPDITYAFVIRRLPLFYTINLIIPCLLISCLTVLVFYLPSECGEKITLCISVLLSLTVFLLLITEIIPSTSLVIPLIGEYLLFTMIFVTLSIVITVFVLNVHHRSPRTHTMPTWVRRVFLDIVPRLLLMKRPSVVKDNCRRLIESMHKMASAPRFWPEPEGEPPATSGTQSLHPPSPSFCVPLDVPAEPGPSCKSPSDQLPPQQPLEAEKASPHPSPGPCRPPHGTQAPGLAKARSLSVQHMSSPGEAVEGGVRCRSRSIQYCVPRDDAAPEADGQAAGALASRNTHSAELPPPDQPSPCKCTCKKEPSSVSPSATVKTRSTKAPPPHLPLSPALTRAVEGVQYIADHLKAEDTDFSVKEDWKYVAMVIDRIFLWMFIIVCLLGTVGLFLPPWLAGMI

Experiment [2] addresses T2, Neuronal acetylcholine receptor; alpha3/beta4 (Homo sapiens, UniProt P30926+P32297). The experiment is described as follows: Agonist activity at human nAChR alpha3beta4 expressed in HEK ts201 cells assessed as increase in calcium mobilization at 30 uM measured every 1.5 sec by fluorescence analysis. The experiment is classed as functional, cell-based.
Experiment [3] has as its target T1, Neuronal acetylcholine receptor; alpha4/beta2. The experiment is described as follows: Negative allosteric modulation of human nAChR alpha4beta2 expressed in HEK ts201 cells assessed as inhibition of epibatidine-induced calcium mobilization measured every 1.5 sec by fluorescence analysis. In kind it is cell-based. Put shortly: (§1)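 HEK ts201 cells stably expressing human α4β2 or α3β4 nAChRs were plated on poly-L-ornithine-coated wells at 2.0–2.3 × 10^5 cells/well and used ~24 h later. They were washed with HEPES-buffered Krebs and loaded with 50% Calcium 5 NW dye for 1 h at 24 °C in the dark. Test compound was given at 6 concentrations across 0.1–100 µM, with final DMSO 1% at the top concentration. The agonist was 1 µM epibatidine, and fluorescence (ex 485/em 525 nm) was read every ~1.5 s.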

Experiment [4] concerns the target T2, Neuronal acetylcholine receptor; alpha3/beta4. Nature of the experiment: Negative allosteric modulation of human nAChR alpha3beta4 expressed in HEK ts201 cells assessed as inhibition of epibatidine-induced calcium mobilization measured every 1.5 sec by fluorescence analysis. The experiment is classed as cell-based. In outline:
as §1

Experiment [5] concerns the target T1, Neuronal acetylcholine receptor; alpha4/beta2. The experiment is described as follows: Negative allosteric modulation of human nAChR alpha4beta2 expressed in HEK ts201 cells assessed as decrease in epibatidine-induced calcium mobilization up to 100 uM measured every 1.5 sec by fluorescence analysis. The experiment is classed as cell-based. Put shortly:
as §1

Experiment [6] addresses T2, Neuronal acetylcholine receptor; alpha3/beta4. The experiment is described as follows: Negative allosteric modulation of human nAChR alpha3beta4 expressed in HEK ts201 cells assessed as decrease in epibatidine-induced calcium mobilization up to 100 uM measured every 1.5 sec by fluorescence analysis. The experiment is classed as cell-based. Put shortly:
as §1

Experiment [7] has as its target T1, Neuronal acetylcholine receptor; alpha4/beta2. The experiment is described as follows: Relative selectivity, ratio of IC50 for human nAChR alpha3beta4 expressed in HEK ts201 cells to IC50 for human nAChR alpha4beta2 expressed in HEK ts201 cells. The experiment is classed as cell-based.
For experiment [8] the target is unchanged. Nature of the experiment: Negative allosteric modulation of human nAChR alpha4beta2 expressed in HEK ts201 cells assessed as inhibition of epibatidine-induced calcium mobilization at 0.1 to 100 uM measured every 1.5 sec by fluorescence analysis. In kind it is cell-based. Put shortly:
as §1

The target in experiment [9] is T2, Neuronal acetylcholine receptor; alpha3/beta4. The experiment is described as follows: Negative allosteric modulation of human nAChR alpha3beta4 expressed in HEK ts201 cells assessed as inhibition of epibatidine-induced calcium mobilization at 0.1 to 100 uM measured every 1.5 sec by fluorescence analysis. The experiment is classed as cell-based. Put shortly: as §1

Experiment [10] deals with T1, Neuronal acetylcholine receptor; alpha4/beta2. Nature of the experiment: Noncompetitive inhibition of human nAChR alpha4beta2 expressed in HEK ts201 cells assessed as inhibition of epibatidine-induced calcium mobilization at 30 uM measured every 1.5 sec by fluorescence analysis. The experiment is classed as cell-based. In outline: (§2)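 Epibatidine concentration-response curves were run with and without 30 µM modulator in HEK ts201 cells expressing human α4β2 or α3β4 nAChRs. Cells were loaded with Calcium 5 NW dye for 1 h at 24 °C in HEPES-buffered Krebs, and fluorescence (ex 485/em 525 nm) was monitored every ~1.5 s.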

Experiment [11] concerns the target T2, Neuronal acetylcholine receptor; alpha3/beta4. Nature of the experiment: Noncompetitive inhibition of human nAChR alpha3beta4 expressed in HEK ts201 cells assessed as inhibition of epibatidine-induced calcium mobilization at 30 uM measured every 1.5 sec by fluorescence analysis. The experiment is classed as cell-based. In outline: as §2

T2 sequence (P30926 whole entry): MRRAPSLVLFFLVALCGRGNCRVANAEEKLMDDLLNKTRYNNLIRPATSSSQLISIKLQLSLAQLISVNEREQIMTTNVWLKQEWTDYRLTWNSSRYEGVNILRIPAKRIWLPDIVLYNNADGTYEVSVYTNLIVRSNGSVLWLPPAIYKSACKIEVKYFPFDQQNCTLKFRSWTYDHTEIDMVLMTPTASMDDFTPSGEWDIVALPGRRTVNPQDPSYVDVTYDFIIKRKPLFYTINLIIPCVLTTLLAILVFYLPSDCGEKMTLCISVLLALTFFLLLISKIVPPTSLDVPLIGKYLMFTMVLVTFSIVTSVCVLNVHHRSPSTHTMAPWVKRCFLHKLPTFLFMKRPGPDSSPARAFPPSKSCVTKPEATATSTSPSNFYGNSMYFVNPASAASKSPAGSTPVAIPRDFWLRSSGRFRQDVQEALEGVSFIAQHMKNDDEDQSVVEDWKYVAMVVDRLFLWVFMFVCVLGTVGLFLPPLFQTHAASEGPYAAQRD
T2 sequence (P32297 whole entry): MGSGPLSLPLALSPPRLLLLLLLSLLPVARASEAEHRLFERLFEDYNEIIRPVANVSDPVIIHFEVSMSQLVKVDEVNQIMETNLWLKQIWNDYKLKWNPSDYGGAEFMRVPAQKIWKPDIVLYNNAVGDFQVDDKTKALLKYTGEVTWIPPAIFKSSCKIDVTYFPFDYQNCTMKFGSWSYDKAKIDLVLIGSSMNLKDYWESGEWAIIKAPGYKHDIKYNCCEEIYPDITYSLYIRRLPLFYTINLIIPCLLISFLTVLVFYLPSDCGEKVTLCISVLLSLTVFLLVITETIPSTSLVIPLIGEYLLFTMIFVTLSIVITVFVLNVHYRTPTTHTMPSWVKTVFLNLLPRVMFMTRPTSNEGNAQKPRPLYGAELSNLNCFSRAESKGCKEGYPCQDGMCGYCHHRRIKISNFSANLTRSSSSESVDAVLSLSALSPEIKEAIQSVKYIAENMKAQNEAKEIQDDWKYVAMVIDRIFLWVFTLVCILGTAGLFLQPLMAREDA

Turning to `O=C(CN1CCN(S(=O)(=O)c2cccnc2)CC1)Nc1cc[nH]n1`, the result in experiment [1] and in experiment [2] was inactive.

Broadly, the pIC50 is the IC50 on a negative log10 scale, so that one unit is a factor of ten. For `COC(=O)c1ccc(NC(=O)CN2CCN(S(=O)(=O)c3ccccc3F)CC2)cc1`, the pIC50 in [3] is 4.91; in experiment [4], 4.95. The result in experiment [1] and in experiment [2] was inactive.

As for `O=C(CN1CCN(S(=O)(=O)c2ccccc2F)CC1)Nc1ccn[nH]1`, the negative-log IC50 (pIC50) in experiment [5] and in experiment [6] was < 4.00 in each case.

As to `O=C(CN1CCN(S(=O)(=O)c2cccnc2)CC1)Nc1ccccc1F`, the pIC50 in experiment [3] was 4.69; in [4], 4.30. Also, the outcome in [1] and in experiment [2] was inactive.

Consider `COc1ccc(S(=O)(=O)N2CCN(CC(=O)Nc3ccccc3F)CC2)cc1`, for which the pIC50 in [3] is 4.87; in experiment [4], 4.81. Besides, the result in [1] and in experiment [2] was inactive.

On to `COc1ccc(NC(=O)CN2CCN(S(=O)(=O)c3ccc(F)cc3)CC2)cc1`, for which the result in [1] and in experiment [2] was inactive.

Turning to `O=C(CN1CCN(S(=O)(=O)c2ccc(F)cc2)CC1)Nc1cc[nH]n1`, the result in [1] and in experiment [2] was inactive.

For `O=C(CN1CCN(S(=O)(=O)c2ccccc2F)CC1)Nc1ccccc1F`, the outcome in [1] and in experiment [2] was inactive. Moreover, in experiment [7], the Ratio IC50 is 12.

Take `O=C(CN1CCN(S(=O)(=O)c2ccc(F)cc2)CC1)Oc1ccccc1-c1ccccc1`: the negative-log IC50 (pIC50) in experiment [3] is 4.91; in [4] it was 4.62. Moreover, the outcome in experiment [1] and in experiment [2] was inactive.

In the case of `O=S(=O)(c1ccc(F)cc1)N1CCNCC1`, the result in experiment [8] and in [9] was inactive.

For the compound `O=C(CN1CCN(S(=O)(=O)c2ccccc2)CC1)Nc1ccccc1F`, the negative logarithm of the IC50 (pIC50) in experiment [3] is 5.39; in experiment [4], 5.34. Moreover, the result in experiment [1] and in [2] was inactive.

For `COc1ccc(S(=O)(=O)N2CCN(CC(=O)Nc3ccc(F)cc3)CC2)cc1`, the negative-log IC50 (pIC50) in experiment [3] was 4.63; in experiment [4], 4.77. Besides, the result in experiment [1] and in experiment [2] was inactive.

Consider `O=C(CN1CCN(S(=O)(=O)c2ccccc2)CC1)Nc1ccccc1`, for which the values for the negative-log IC50 (pIC50) in experiment [3] and in [4] were 5.02 and 4.79, respectively. Also, the outcome in experiment [1] and in experiment [2] was inactive.

With `O=C(CN1CCN(S(=O)(=O)c2ccc(F)cc2)CC1)Nc1ccc(F)cc1`, the outcome in experiment [1] and in experiment [2] was inactive.

With `O=C(CN1CCN(S(=O)(=O)c2ccc(F)cc2)CC1)Nc1ccccc1F`, the inhibition result in experiment [10] and in experiment [11] was “Active” each time. Moreover, the outcome in experiment [1] and in [2] was inactive.

As for `O=C(CN1CCN(S(=O)(=O)c2ccccc2F)CC1)Oc1ccccc1-c1ccccc1`, the pIC50 in [3] was 4.68; in experiment [4], 4.63. Also, the outcome in experiment [1] and in [2] was inactive.

As for `O=C(CN1CCN(S(=O)(=O)c2ccc(F)cc2)CC1)Nc1ccc2[nH]ncc2c1`, the outcome in [1] and in experiment [2] was inactive.

Take `COc1ccc(NC(=O)CN2CCN(S(=O)(=O)c3ccccc3F)CC2)cc1`: the pIC50 was 4.77 in experiment [3] and 4.72 in [4]. The result in experiment [1] and in experiment [2] was inactive. Moreover, in [7], the Ratio IC50 was found to be 1.1.

Consider `COc1ccc(NC(=O)CN2CCN(S(=O)(=O)c3cccnc3)CC2)cc1`, for which the outcome in experiment [1] and in experiment [2] was inactive. The pIC50 in experiment [4] was 4.02; in experiment [5] it was < 4.00.

Consider `O=C(CN1CCN(S(=O)(=O)c2ccccc2F)CC1)Nc1ccc(C(=O)O)cc1`, for which the result in experiment [1] and in experiment [2] was inactive. Further, the pIC50 in experiment [5] and in experiment [6] was < 4.00 in each case.

`O=C(CN1CCN(S(=O)(=O)c2ccccc2F)CC1)Nc1ccc(F)cc1`: the negative logarithm of the IC50 (pIC50) in [3] was 5.10; in experiment [4] it was 4.87. The outcome in experiment [1] and in experiment [2] was inactive.

In the case of `O=C(CN1CCN(S(=O)(=O)c2ccc(F)cc2)CC1)Nc1ccccc1`, the result in experiment [1] and in [2] was inactive.

For the compound `O=C(CN1CCN(S(=O)(=O)c2ccccc2F)CC1)Nc1cc[nH]n1`, the result in experiment [1] and in experiment [2] was inactive.

In the case of `O=C(CN1CCN(S(=O)(=O)c2cccnc2)CC1)Nc1ccn[nH]1`, the values for the negative logarithm of the IC50 (pIC50) in experiment [3] and in experiment [6] were 4.08 and < 4.00, respectively.

The record behind these values is ChEMBL document CHEMBL1938370, “Structure-activity relationship studies of sulfonylpiperazine analogues as novel negative allosteric modulators of human neuronal nicotinic receptors” (J Med Chem, 2011).
